Results: ChEMBL document CHEMBL1153876, “Synthesis of some N-substituted nitroimidazole derivatives as potential antioxidant and antifungal agents” (2009)
Converted amounts (≈) assume the structure as drawn.

Experiments:
[1] = Antioxidant activity assessed as inhibition of Fe2+-induced lipid peroxidation after 15 to 60 mins by TBARS assay relative to control; type: functional; set-up: concentration or dose not given beside the values
Outline: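 Substrate: egg yolk lipoprotein suspension, made by homogenising yolk with an equal volume of phosphate buffer pH 7.4. Compounds were added as 10^-3 mol/mL solution, with 0.7% FeSO4·7H2O to start non-enzymatic peroxidation, at 37 °C. Controls were Fe only and a blank with neither Fe nor compound; tocopheryl acetate was the reference. The supernatant was heated with acidic thiobarbituric acid at 95 °C for 1 h, extracted into n-butanol–pyridine 15:1, and read by optical density.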

[2] = system: Sydowia polyspora; experiment: Antifungal activity against Sclerophoma pityophila after 12 days; type: functional; settings: for EC50: Sydowia polyspora, 288 h, read-out: ED50 (the source's name)
Outline: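 Agar dilution on S. pityophila S 231: nine concentrations in geometric progression, 25 to 5000 ppm, in malt agar (1.5% agar, 4% malt extract), 90 mm dishes, three replicate plates each. Centrally inoculated with 5-mm disc from submargin of 10-day-old culture; 22 ± 1 °C, dark, up to 12 days. Growth rate versus compound-free plates gives ED50/ED100; non-growing inocula transferred to fresh agar to assess viability (LD).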

O=C(Cn1cnc(N2CCOCC2)c1[N+](=O)[O-])c1ccc(Cl)cc1
Activity [1]: 21%

Cc1ccccc1Nc1nc(C)n(CC(=O)c2ccc(Cl)cc2)c1[N+](=O)[O-]
Activity [1]: 12.2%

Cc1nc(N2CCOCC2)c([N+](=O)[O-])n1CC(=O)c1ccc(Cl)cc1
Activity [1]: 30.1%

CC(=O)Oc1c(C)c(C)c2c(c1C)CCC(C)(CCC[C@H](C)CCC[C@H](C)CCCC(C)C)O2 (some centres not stated)
Activity [1]: 17.8%

CN1CCN(c2ncn(CC(O)CCl)c2[N+](=O)[O-])CC1 (configuration not stated)
Activity [1]: 39.1%

Cc1nc(N2CCCC2)c([N+](=O)[O-])n1CC(=O)c1ccc(Cl)cc1
ED100 [2]: >5000 ppm
LD [2]: <5000 ppm
EC50 [2]: > 5000 µg/mL
Activity [1]: 20.8%

O=[N+]([O-])c1c(N2CCOCC2)ncn1CC(O)CCl (configuration not stated)
Activity [1]: 51.6%

Cc1nc(N2CCOCC2)c([N+](=O)[O-])n1CC(=O)c1ccccc1
Activity [1]: 39.9%

O=C(Cn1cnc([N+](=O)[O-])c1[N+](=O)[O-])c1ccccc1
Activity [1]: 34.5%

O=C(Cn1cnc([N+](=O)[O-])c1[N+](=O)[O-])c1ccc(Cl)cc1
ED100 [2]: >5000 ppm
LD [2]: <5000 ppm
EC50 [2]: 1000 µg/mL (≈ 3220 µM)
Activity [1]: 60%

Cc1ccccc1Nc1nc(C)n(CC(=O)c2ccccc2)c1[N+](=O)[O-]
Activity [1]: -354%

O=C(Cn1cnc(N2CCOCC2)c1[N+](=O)[O-])c1ccccc1
ED100 [2]: <25 ppm
LD [2]: <5000 ppm
EC50 [2]: < 25 µg/mL
Activity [1]: 56.3%

Cc1ccccc1Nc1ncn(CC(=O)c2ccc(Cl)cc2)c1[N+](=O)[O-]
Activity [1]: -35.3%

Cc1ccccc1Nc1ncn(CC(=O)c2ccccc2)c1[N+](=O)[O-]
Activity [1]: 1.2%

Cc1nc(N2CCCC2)c([N+](=O)[O-])n1CC(=O)c1ccccc1
Activity [1]: 45.2%

Cc1nc(N2CCN(C)CC2)c([N+](=O)[O-])n1CC(=O)c1ccc(Cl)cc1
Activity [1]: 37.1%

O=C(Cn1cnc(N2CCCC2)c1[N+](=O)[O-])c1ccccc1
Activity [1]: 44.2%

Cc1nc([N+](=O)[O-])c([N+](=O)[O-])n1CC(=O)c1ccc(Cl)cc1
ED100 [2]: >5000 ppm
LD [2]: <5000 ppm
EC50 [2]: 500 µg/mL (≈ 1540 µM)
Activity [1]: 57.6%

CC(=O)Cn1c(C)nc(N2CCOCC2)c1[N+](=O)[O-]
Activity [1]: 23.1%

Cc1nc(N2CCN(C)CC2)c([N+](=O)[O-])n1CC(=O)c1ccccc1
Activity [1]: 13%

Cc1nc(N2CCCCC2)c([N+](=O)[O-])n1CC(=O)c1ccccc1
ED100 [2]: >5000 ppm
LD [2]: <5000 ppm
EC50 [2]: > 5000 µg/mL
Activity [1]: 48.6%

CC(=O)Cn1c(C)nc(Nc2ccccc2)c1[N+](=O)[O-]
Activity [1]: 15.1%

Cc1nc(N2CCCCC2)c([N+](=O)[O-])n1CC(=O)c1ccc(Cl)cc1
ED100 [2]: <25 ppm
LD [2]: <5000 ppm
EC50 [2]: < 25 µg/mL
Activity [1]: 36.9%

Cc1nc([N+](=O)[O-])c([N+](=O)[O-])n1CC(=O)c1ccccc1
Activity [1]: 26.4%
